Reference: ChEMBL document CHEMBL1139139, “Discovery of novel 2,3-diarylfuro[2,3-b]pyridin-4-amines as potent and selective inhibitors of Lck: synthesis, SAR, and pharmacokinetic properties” (Bioorg Med Chem Lett, 2007)

Columns and labels:
T-cell [1] = assay: Inhibition of T cell activation in human mixed lymphocyte reaction; format: functional, cell-based
T-cell [2] = assay: Inhibition of anti-CD3/CD28-induced IL2 secretion in human T cells; format: functional, cell-based
Procedure, shortened: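 Human T cells stimulated with anti-CD3/CD28, with IL-2 secretion as read-out. IC50 determined.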

[3] = molecular target: Vascular endothelial growth factor receptor 2 (Homo sapiens, UniProt P35968); assay: Inhibition of KDR
Rattus norvegicus = assay: (§1) Half life in Sprague-Dawley rat at 1 mg/kg, iv; format: ADME, organism-based; set-up: dose 1 mg/kg, route intravenous; details: in vivo
[4] = molecular target: Tyrosine-protein kinase Lck (Homo sapiens, UniProt P06239); assay: Inhibition of Lck by HTRF assay
Activated CDC42 kinase 1 = Activated CDC42 kinase 1 (Homo sapiens, UniProt Q07912); assay: Inhibition of Ack1
[5] = molecular target: T1, Tyrosine-protein kinase JAK3 (Homo sapiens, UniProt P52333); assay: Inhibition of JAK3
T1 sequence (P52333 whole entry): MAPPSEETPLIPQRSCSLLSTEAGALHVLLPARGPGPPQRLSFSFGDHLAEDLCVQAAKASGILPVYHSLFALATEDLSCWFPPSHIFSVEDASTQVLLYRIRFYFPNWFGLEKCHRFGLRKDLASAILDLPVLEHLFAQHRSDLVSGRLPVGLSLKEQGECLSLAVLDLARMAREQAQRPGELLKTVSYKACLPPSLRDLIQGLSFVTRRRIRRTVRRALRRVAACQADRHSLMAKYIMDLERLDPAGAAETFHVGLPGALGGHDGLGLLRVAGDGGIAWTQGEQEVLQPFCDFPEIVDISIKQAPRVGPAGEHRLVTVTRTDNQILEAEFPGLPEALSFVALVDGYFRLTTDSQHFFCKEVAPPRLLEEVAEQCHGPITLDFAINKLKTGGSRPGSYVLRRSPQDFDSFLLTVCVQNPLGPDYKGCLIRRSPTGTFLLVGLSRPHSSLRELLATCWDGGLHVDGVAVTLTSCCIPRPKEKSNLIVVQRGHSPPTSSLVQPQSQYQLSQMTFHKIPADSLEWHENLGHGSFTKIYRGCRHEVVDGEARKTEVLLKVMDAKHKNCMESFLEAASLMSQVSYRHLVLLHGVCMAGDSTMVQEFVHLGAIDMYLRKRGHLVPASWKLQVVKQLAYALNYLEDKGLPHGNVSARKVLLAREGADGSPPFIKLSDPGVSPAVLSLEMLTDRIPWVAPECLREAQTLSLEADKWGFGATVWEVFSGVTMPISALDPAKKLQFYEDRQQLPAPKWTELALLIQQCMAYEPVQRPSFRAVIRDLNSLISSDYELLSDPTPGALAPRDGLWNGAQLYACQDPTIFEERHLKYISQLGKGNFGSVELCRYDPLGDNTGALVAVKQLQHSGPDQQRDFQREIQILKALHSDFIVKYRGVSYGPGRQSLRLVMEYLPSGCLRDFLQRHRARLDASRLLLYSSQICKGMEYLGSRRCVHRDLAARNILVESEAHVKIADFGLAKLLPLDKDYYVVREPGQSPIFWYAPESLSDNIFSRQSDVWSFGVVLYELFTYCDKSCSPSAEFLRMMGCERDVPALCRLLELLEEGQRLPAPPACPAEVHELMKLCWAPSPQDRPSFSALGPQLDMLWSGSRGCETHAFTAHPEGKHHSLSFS

[6] = as §1; format: ADME, organism-based; set-up: dose 1 mg/kg, route intravenous; details: Sprague-Dawley, in vivo
[7] = Volume of distribution at steady state Sprague-Dawley rat at 1 mg/kg, iv; format: ADME, organism-based; set-up: dose 1 mg/kg, route intravenous; details: in vivo, read-out: Vdss
[8] = Clearance in Sprague-Dawley rat at 1 mg/kg, iv; format: ADME, organism-based; set-up: dose 1 mg/kg, route intravenous; details: in vivo

Vascular endothelial growth factor receptor 2, sequence (P35968 whole entry): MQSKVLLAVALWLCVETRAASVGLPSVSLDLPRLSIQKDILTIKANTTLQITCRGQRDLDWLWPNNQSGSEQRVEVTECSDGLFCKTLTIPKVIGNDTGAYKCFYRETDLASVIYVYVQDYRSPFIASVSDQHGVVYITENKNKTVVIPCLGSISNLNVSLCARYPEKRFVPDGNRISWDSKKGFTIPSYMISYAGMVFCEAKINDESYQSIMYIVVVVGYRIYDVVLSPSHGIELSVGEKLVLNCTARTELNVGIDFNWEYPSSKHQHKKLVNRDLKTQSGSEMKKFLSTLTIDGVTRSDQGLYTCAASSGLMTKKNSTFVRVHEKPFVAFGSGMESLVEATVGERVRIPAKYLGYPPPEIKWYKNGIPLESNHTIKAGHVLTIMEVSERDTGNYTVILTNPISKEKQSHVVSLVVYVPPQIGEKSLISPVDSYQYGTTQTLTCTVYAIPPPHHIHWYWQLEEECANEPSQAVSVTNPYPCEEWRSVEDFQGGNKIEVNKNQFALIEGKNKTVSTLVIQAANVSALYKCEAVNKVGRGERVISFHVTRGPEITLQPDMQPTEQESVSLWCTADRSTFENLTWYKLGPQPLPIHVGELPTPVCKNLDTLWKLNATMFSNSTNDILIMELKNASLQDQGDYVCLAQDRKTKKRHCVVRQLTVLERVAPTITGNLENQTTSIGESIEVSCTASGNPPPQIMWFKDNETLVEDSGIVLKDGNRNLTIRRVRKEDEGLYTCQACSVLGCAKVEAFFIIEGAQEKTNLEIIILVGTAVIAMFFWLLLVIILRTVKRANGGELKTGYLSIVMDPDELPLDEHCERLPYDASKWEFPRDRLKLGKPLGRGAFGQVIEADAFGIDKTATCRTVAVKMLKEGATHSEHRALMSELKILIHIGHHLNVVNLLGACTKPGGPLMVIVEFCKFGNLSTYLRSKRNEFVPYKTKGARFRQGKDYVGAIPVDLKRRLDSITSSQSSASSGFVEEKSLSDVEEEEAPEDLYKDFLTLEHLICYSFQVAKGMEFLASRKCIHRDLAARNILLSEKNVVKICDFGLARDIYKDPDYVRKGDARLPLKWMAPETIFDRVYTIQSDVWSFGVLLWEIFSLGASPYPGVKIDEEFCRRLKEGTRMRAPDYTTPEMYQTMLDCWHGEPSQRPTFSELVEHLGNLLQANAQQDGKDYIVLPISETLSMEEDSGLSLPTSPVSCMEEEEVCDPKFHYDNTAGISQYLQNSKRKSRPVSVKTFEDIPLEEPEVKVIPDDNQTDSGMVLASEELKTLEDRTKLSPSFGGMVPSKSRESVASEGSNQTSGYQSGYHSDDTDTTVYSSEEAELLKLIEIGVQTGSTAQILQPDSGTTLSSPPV
Tyrosine-protein kinase Lck, sequence (P06239 whole entry): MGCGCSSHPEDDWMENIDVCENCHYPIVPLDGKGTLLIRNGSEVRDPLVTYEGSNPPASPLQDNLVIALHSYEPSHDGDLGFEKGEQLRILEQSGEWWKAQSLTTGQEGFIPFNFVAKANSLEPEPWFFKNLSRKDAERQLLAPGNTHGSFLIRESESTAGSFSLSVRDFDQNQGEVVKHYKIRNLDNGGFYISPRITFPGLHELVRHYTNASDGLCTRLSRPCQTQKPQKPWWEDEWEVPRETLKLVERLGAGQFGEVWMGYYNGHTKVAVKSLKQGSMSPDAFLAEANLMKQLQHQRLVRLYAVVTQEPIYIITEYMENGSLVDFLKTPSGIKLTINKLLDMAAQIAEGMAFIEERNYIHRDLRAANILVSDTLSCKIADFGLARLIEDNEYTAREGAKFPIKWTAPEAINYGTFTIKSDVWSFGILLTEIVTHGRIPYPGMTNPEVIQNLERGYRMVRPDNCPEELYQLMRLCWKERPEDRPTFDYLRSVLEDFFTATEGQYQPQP
Activated CDC42 kinase 1, sequence (Q07912 whole entry): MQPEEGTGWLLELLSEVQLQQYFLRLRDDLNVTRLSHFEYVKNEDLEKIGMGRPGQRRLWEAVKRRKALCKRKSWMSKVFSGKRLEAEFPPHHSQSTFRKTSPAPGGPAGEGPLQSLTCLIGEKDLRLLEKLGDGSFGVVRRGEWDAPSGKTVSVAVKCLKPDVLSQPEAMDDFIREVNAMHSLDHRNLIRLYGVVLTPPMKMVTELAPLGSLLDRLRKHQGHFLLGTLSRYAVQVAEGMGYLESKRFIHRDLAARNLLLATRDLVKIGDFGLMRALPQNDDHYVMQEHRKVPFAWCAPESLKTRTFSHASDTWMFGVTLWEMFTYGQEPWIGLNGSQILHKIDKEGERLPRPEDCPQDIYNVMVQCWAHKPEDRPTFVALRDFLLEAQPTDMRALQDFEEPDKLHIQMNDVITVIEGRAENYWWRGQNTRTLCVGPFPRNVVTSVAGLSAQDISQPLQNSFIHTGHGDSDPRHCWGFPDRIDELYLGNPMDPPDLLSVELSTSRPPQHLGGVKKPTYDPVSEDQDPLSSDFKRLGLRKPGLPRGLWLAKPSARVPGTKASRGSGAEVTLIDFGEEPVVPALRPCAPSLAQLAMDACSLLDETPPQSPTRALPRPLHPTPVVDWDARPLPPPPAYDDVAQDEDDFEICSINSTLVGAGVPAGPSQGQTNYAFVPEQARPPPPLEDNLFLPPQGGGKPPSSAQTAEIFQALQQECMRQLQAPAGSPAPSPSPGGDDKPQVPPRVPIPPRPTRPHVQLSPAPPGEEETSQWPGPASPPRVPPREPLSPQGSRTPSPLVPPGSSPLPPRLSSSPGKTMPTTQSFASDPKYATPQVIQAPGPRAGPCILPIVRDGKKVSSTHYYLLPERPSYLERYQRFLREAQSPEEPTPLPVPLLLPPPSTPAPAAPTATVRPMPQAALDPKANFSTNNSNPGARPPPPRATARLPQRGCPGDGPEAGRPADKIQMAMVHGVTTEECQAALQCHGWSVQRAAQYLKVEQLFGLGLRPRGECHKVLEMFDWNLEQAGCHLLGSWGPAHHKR

SMILES	IC50 (T-cell [1])	IC50 (T-cell [2])	IC50 [3]	t1/2 (Rattus norvegicus)	IC50 [4]	IC50 (Activated CDC42 kinase 1)	IC50 [5]	half-life [6]	Vd [7]	clearance [8]
CC(C)N(CCOc1ccc(-c2oc3nccc(NCCN4CCNCC4)c3c2-c2ccccc2)cc1)C(C)C	18 nM	250 nM	67 nM	3.1 h	19 nM	180 nM	44 nM			
c1ccc(-c2c(-c3ccc(OCCN4CCCCC4)cc3)oc3nccc(NCCCn4ccnc4)c23)cc1			1700 nM			930 nM	1400 nM			
c1ccc(-c2oc3nccc(NC[C@@H]4CCCO4)c3c2-c2ccccc2)cc1	4000 nM	5200 nM	4200 nM		2100 nM	110 nM	26 nM			
c1ccc(-c2c(-c3ccc(OCCN4CCOCC4)cc3)oc3nccc(NCCN4CCNCC4)c23)cc1	14 nM	130 nM	57 nM			150 nM	32 nM	318 min	4.7 L/kg	128 mL/min/kg
c1ccc(-c2c(-c3ccc(OCCN4CCCC4)cc3)oc3nccc(NCCN4CCNCC4)c23)cc1	170 nM	650 nM	210 nM			170 nM	110 nM			
c1ccc(-c2c(-c3ccc(OCCn4ccnc4)cc3)oc3nccc(NCCN4CCNCC4)c23)cc1	57 nM	470 nM	160 nM			84 nM	25 nM	48 min	7.2 L/kg	192 mL/min/kg
c1ccc(-c2oc3ncnc(NCCN4CCNCC4)c3c2-c2ccccc2)cc1		710 nM	2600 nM							
c1ccc(-c2oc3nccc(NCCN4CCNCC4)c3c2-c2ccccc2)cc1	620 nM	1200 nM	360 nM			420 nM	140 nM	90 min	2.3 L/kg	20 mL/min/kg
c1ccc(-c2c(-c3ccc(OCCN4CCCCC4)cc3)oc3nccc(NCCN4CCNCC4)c23)cc1	61 nM	510 nM	100 nM		29 nM	120 nM	71 nM	282 min	60 L/kg	188 mL/min/kg
c1ccc(-c2c(-c3ccc(OCCN4CCCCC4)cc3)oc3nccc(NCCc4ccncc4)c23)cc1			4700 nM		1600 nM	180 nM	80 nM			
c1ccc(-c2c(-c3ccc(OCCN4CCCCC4)cc3)oc3nccc(NCCc4cccnc4)c23)cc1			370 nM			20 nM	37 nM			
